According to ChEMBL document CHEMBL4513216, “Probing the Open Global Health Chemical Diversity Library for Multistage-Active Starting Points for Next-Generation Antimalarials” (ACS Infect Dis, 2020):

Test: Toxicity liver stage against HepG2, at 10uM
Type: cell-based
Set-up: test concentration 10 uM, cell line HepG2-A16-CD81EGFP
Conditions: human, HepG2-A16-CD81EGFP cells; read-out: INHIBITION
Outline: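 Uninfected HepG2-A16-CD81EGFP cells, 3 × 10^3 per well, 1536-well, plated on prespotted compound at 10 μM final, parasite-free screening media added to match infected plates; puromycin 10 μM positive, DMSO 0.5% negative; run in parallel with 48 h PbLuc assay at 37 °C, 5% CO2; viability by CellTiter-Glo luminescence, normalized to controls.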

C[C@H](N)C(=O)N1CCC(c2[nH]ncc2-c2ccccc2)CC1
cytotoxicity at 10 µM: 2.4%

COc1ccc(C2=CCN(C(=O)CN(CC(N)=O)C(C)C)CC2)cc1
cytotoxicity at 10 µM: 23.3%

O=C(NC[C@H]1Cn2c(-c3ccccc3)cnc2CO1)C1CCOCC1
cytotoxicity at 10 µM: -0.869%

Cc1nnc(SC2CCc3ccccc3NC2=O)n1C (stereo not given)
cytotoxicity at 10 µM: -1.31%

CC(NC(=O)Nc1nccs1)c1ccc(S(C)(=O)=O)cc1 (stereo not given)
cytotoxicity at 10 µM: 7.04%

O=S(=O)(Cc1ccccc1)N1CCCn2cnc(CN3CCCC3)c2C1
cytotoxicity at 10 µM: 3.3%

CCn1nc(CC(C)C)cc1C(=O)N1CCC(n2cnnc2)CC1
cytotoxicity at 10 µM: -7.71%

CC(=O)N1CCC(NC2(Cc3cc(C(C)(C)O)on3)COC2)CC1
cytotoxicity at 10 µM: -1.09%

Cc1ccc(CN2C[C@H](OCCN(C)C)[C@H]3OCCC[C@H]32)o1
cytotoxicity at 10 µM: -146%

Cc1ccccc1N1CCN(C(=O)Cn2ccnc2)CC1=O
cytotoxicity at 10 µM: -1.86%

O=C(CNC(=O)c1cc(Cl)ccn1)Nc1nccs1
cytotoxicity at 10 µM: -1.87%

CC(=O)N1CCCN(C(=O)NCCCc2cn[nH]c2C)CC1
cytotoxicity at 10 µM: -9.67%

CN(Cc1cnn(C)c1)C(=O)NC1CCCC1
cytotoxicity at 10 µM: 7.43%

CCCN1CCCn2c(nc(CNC(=O)c3cnoc3C)cc2=O)C1
cytotoxicity at 10 µM: 2.32%

Cc1cc(C(F)(F)F)cc(=O)n1Cc1nc(C(C)C)no1
cytotoxicity at 10 µM: 0.9%

CCOCC(=O)Nc1cccnc1-n1ccnc1C
cytotoxicity at 10 µM: 3.62%

Cc1nc(CN2CCCC(NCc3ccc4ccccc4c3)C2)no1 (stereo not given)
cytotoxicity at 10 µM: -0.375%

Cc1ccc(C(=O)N2CCN(C)C3(CCC(=O)N(C)CC3)C2)c(F)c1 (stereo not given)
cytotoxicity at 10 µM: -1.68%

Cn1nc(C2CCCN(Cc3ccsc3)C2)c2nccnc21 (stereo not given)
cytotoxicity at 10 µM: -2.58%

CN(C)C1CCCN(C(=O)c2cccc(-c3ncc[nH]3)c2)CC1 (stereo not given)
cytotoxicity at 10 µM: 4.2%

Cn1cnc2c1C(COCC1CC1)CN(C(=O)c1ccsc1)C2 (stereo not given)
cytotoxicity at 10 µM: 4.73%

CNC(=O)[C@@H]1C[C@@H](NC(=O)Cc2nonc2C)CN1Cc1sccc1C
cytotoxicity at 10 µM: -4.42%

CC(C)Nc1ccnc(N2Cc3cnc(C(C)(C)C)nc3C2)n1
cytotoxicity at 10 µM: 8.33%

CCN(C)C(=O)CN1CCC(c2cc(N3CCOCC3)nc(C)n2)CC1
cytotoxicity at 10 µM: -2.02%

CCc1noc(CS(=O)(=O)CC=C(C)C)n1
cytotoxicity at 10 µM: 5.41%

c1cnn(Cc2nnc3n2CCCN(c2nccs2)C3)c1
cytotoxicity at 10 µM: 9.37%

COCC(C)(NC(=O)c1cc(Cl)c(-n2cccc2)cc1OC)C(N)=O (stereo not given)
cytotoxicity at 10 µM: -4.15%

Cc1cccnc1CNC(=O)CC1C(=O)NCCN1CC(C)(C)C (stereo not given)
cytotoxicity at 10 µM: 5.48%

c1nc2c(c(-c3ccsc3)n1)CCN(Cc1ccoc1)CC2
cytotoxicity at 10 µM: -11.4%

COC[C@@]12CCO[C@@H]1CCN(Cc1ccccc1OC)C2
cytotoxicity at 10 µM: -110%

O=C(Cc1ccsc1)N1CCCC2(COCCN(CC3CC3)C2)C1 (stereo not given)
cytotoxicity at 10 µM: -127%

CC(=O)N1CCC2(CCN(C(=O)c3ccc(F)c(C(F)(F)F)c3)C2)C1 (stereo not given)
cytotoxicity at 10 µM: -76.1%

CCCn1cc(-c2cc(-c3cc(CC)n[nH]3)c(C#N)c(N)n2)c(C)n1
cytotoxicity at 10 µM: -6.7%

CCC(=O)N(c1ccc(C(=O)OC)cc1C)C(C)C
cytotoxicity at 10 µM: 0.814%

O=C(CN1CCS(=O)(=O)CC1)NCc1cccc(Br)c1
cytotoxicity at 10 µM: 6.32%

COCCn1c(C(=O)NCc2n[nH]c(C)n2)cc2ccccc21
cytotoxicity at 10 µM: -3.83%

NC(=O)C1CCN(Cc2csc(-c3ncccn3)n2)CC1
cytotoxicity at 10 µM: -6.04%

N#Cc1c(N)nc2c(c1C1CCOC1)CCc1cc(O)ccc1-2 (stereo not given)
cytotoxicity at 10 µM: 23.4%

CCCC(=O)N(C)Cc1nc(N2CCCC2)ncc1-c1ccncc1
cytotoxicity at 10 µM: 9.76%

CN(CCO)C[C@@H]1CN(C(=O)Cc2ccc3ccccc3c2)C[C@@H]1CO
cytotoxicity at 10 µM: -1.96%

COCC(=O)N1CCc2nc(C)nc(NC(C)C)c2CC1
cytotoxicity at 10 µM: -102%

COCCCN(Cc1ccc(F)cc1Cl)C1CCS(=O)(=O)C1 (stereo not given)
cytotoxicity at 10 µM: 13.7%

O=C(Cn1ccc2c(Cl)cccc21)N[C@@H](C(=O)O)c1ccccc1
cytotoxicity at 10 µM: 2.19%

CC(c1nc(C2CC2)no1)N1CCN(CC(=O)N2CCOCC2)CC1 (stereo not given)
cytotoxicity at 10 µM: 6.75%

Cc1ccc(CN2CC(C(=O)Nc3ccccc3)C3(CCOCC3)C2)s1 (stereo not given)
cytotoxicity at 10 µM: -17.5%

CC(C)(C)c1cc(NC(=O)CN(Cc2ccco2)Cc2cccs2)on1
cytotoxicity at 10 µM: 11.2%

COc1ccc(-c2nnc(C(C)N3CCOCC3)o2)cc1 (stereo not given)
cytotoxicity at 10 µM: -10.4%

O=C(CN1CCN(c2nccs2)CC1)Nc1cccnc1
cytotoxicity at 10 µM: -4.23%

CCC1c2ccsc2CCN1C(=O)NCc1ccnc(N(C)C)c1 (stereo not given)
cytotoxicity at 10 µM: -11.9%

CN(Cc1noc(C2CC2)n1)C1CCN(Cc2ncc[nH]2)C1 (stereo not given)
cytotoxicity at 10 µM: -1.87%

COc1ccc(CN2C[C@@H](CN(C)C)[C@@H](CO)C2)cc1OC
cytotoxicity at 10 µM: -1.19%

COc1ccc(CN2CCC(CO)(Cc3ccc(Cl)cc3)CC2)c(O)c1
cytotoxicity at 10 µM: -134%

CN1CCC2(CC1)CN(C(=O)c1cccnc1)c1ccc(Cl)cc12
cytotoxicity at 10 µM: -109%

COc1ccc(OCc2cc(C(=O)N3CCCCO3)n[nH]2)c(Cl)c1
cytotoxicity at 10 µM: 8.15%

NC(=O)C1CCN(C(=O)CCCc2nnc(-c3ccccc3)o2)CC1
cytotoxicity at 10 µM: -13.2%
